These results are taken from ChEMBL document CHEMBL3271964, “Synthesis and biological activity of new 2-nitroimidazole derivatives” (J Med Chem, 1978).

Values after ≈ are worked out from the molar mass of the structure shown. Active and inactive are the calls of the source.

One data set concerns Staphylococcus aureus. Kind of data set: Antimicrobial activity against Staphylococcus aureus Tour by microtitre method. The format is functional.
The test system of another data set is Streptococcus pyogenes. Kind of data set: Antimicrobial activity against Streptococcus pyogenes C 203 by microtitre method. The format is functional.
For a further data set, the system named is Clostridium perfringens. Description: Antimicrobial activity against Clostridium perfringens ISS 30543 by broth dilution method. It counts as functional.
Data set [1] deals with Mycoplasmoides gallisepticum. Kind of data set: Antimicrobial activity against Mycoplasma gallisepticum S6 Weybridge by broth dilution method. The format is functional.
Data set [2] relates to Trichomonas vaginalis. Kind of data set: Antimicrobial activity against Trichomonas vaginalis by broth dilution method. It counts as functional.
For data set [3], the system named is Trichomonas vaginalis. Description: Antimicrobial activity against Trichomonas vaginalis infected in po dosed mouse. It counts as functional. An outline of the steps:
(§1)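 Mice infected subcutaneously, then dosed orally. Vehicle depended on compound: suspension in aqueous 0.75% sodium carboxymethylcellulose, DMF-H₂O, DMF-phosphate buffer pH 7.38, or water. ED₅₀ determined, with metronidazole run in parallel. The relative value is ED₅₀ (test) / ED₅₀ (metronidazole).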

Data set [4] relates to Trichomonas vaginalis. Kind of data set: Antimicrobial activity against Trichomonas vaginalis infected in po dosed mouse relative to metronidazole. The format is functional. In a few lines: as §1
The nature of data set [5]: Therapeutic index, ratio of LD50 for po dosed mouse to ED50 for Trichomonas vaginalis infected in po dosed mouse. The following applies: in vivo, read-out: Ratio LD50/ED50. It counts as organism-based. In a few lines:
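Ratio of two mouse values, both dosed orally. The LD50 comes from acute toxicity, with compounds suspended in aqueous 0.5% Methocel 90-HG. The ED50 comes from subcutaneous T. vaginalis infection treated orally. The ED50 vehicle varied by compound: suspension in aqueous 0.75% sodium carboxymethylcellulose, DMF-H2O, DMF-phosphate buffer pH 7.38, or H2O.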

The nature of data set [6]: Acute toxicity in po dosed mouse. The format is organism-based. The following applies: in vivo. In a few lines: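 Acute toxicity in mice by the oral route. Compounds were given as suspensions in aqueous 0.5% Methocel 90-HG.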
Data set [7] in a line: Solubility of the compound in water. The note with it: buffer. The format is physicochemical.
For data set [8], the system named is Rattus norvegicus. Kind of data set: Inhibition of carrageenan-induced edema in rat. The format is functional, organism-based.
Data set [9] has as its system Rattus norvegicus. Description: Effect on pressor response in conscious normotensive rat up to 50 mg/kg. The format is functional, organism-based. On the set-up: dose 50 mg/kg.
The test system of data set [10] is Mus musculus. Description: Toxicity in CF1 mouse assessed as reduction in curiosity at 60 to 600 mg/kg, po by Irwin test. The format is organism-based. Further details: dose 60-600 mg/kg, route oral. The following applies: in vivo. In a few lines:
(§2)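 Irwin observational method in male CF1 mice (19–22 g). Oral dosing of a suspension in 0.5% Methocel 90-HG at 10 mL/kg, up to 600 mg/kg; controls received saline. Directly observable behavioural and autonomic changes were scored, with the threshold dose for onset recorded.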

Data set [11] relates to Mus musculus. Description: Toxicity in CF1 mouse assessed as reduction in spontaneous activity at 60 to 600 mg/kg, po by Irwin test. On the set-up: dose 60-600 mg/kg, route oral. The format is organism-based. The note with it: in vivo. An outline of the steps:
as §2

Data set [12] concerns Mus musculus. Description: Toxicity in CF1 mouse assessed as reduction in opening of eyelid at 60 to 600 mg/kg, po by Irwin test. The format is organism-based. The following applies: in vivo. Further details: dose 60-600 mg/kg, route oral. In a few lines:
as §2

In data set [13] the test system is Mus musculus. Description: Toxicity in CF1 mouse assessed as reduction in body tone at 60 to 600 mg/kg, po by Irwin test. It counts as organism-based. On the set-up: dose 60-600 mg/kg, route oral. The following applies: in vivo. An outline of the steps: as §2
For data set [14], the system named is Mus musculus. Kind of data set: Toxicity in CF1 mouse assessed as reduction in heart rate at 60 to 600 mg/kg, po by Irwin test. The format is organism-based. The note with it: in vivo. On the set-up: dose 60-600 mg/kg, route oral. An outline of the steps:
as §2

The test system of data set [15] is Mus musculus. Kind of data set: Toxicity in CF1 mouse assessed as reduction in respiratory rate at 60 to 600 mg/kg, po by Irwin test. It counts as organism-based. Further details: dose 60-600 mg/kg, route oral. The following applies: in vivo. In a few lines: as §2
Data set [16] concerns Mus musculus. Description: Toxicity in CF1 mouse assessed as change in sleeping time at 250 mg/kg, po administered 30 mins prior to hexobarbital sodium challenge relative to vehicle-treated control. It counts as organism-based. On the set-up: dose 250 mg/kg, route oral. The note with it: in vivo, 0.5 h. An outline of the steps:
(§3)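 Male CF1 mice (19–22 g), groups of 30, given oral doses as a 0.5% Methocel 90-HG suspension at 10 mL/kg; saline controls (90 animals). Hexobarbital sodium 75 mg/kg ip given 30 min later, at 25–26 °C. Sleeping time given as mean ± SE and as % change vs controls; Dunnett's t test.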

In data set [17] the test system is Mus musculus. Kind of data set: Toxicity in CF1 mouse assessed as change in sleeping time at 500 mg/kg, po administered 30 mins prior to hexobarbital sodium challenge relative to vehicle-treated control. It counts as organism-based. On the set-up: dose 500 mg/kg, route oral. The following applies: in vivo, 0.5 h. In a few lines: as §3
Data set [18] relates to Mus musculus. Kind of data set: Inhibition of strychine sulfate/pentetrazole-induced death in CF1 mouse at 250 to 500 mg/kg, po administered 60 mins prior to strychine sulfate/pentetrazole challenge. It counts as functional, organism-based.
In data set [19] the test system is Mus musculus. Description: Toxicity in CF1 mouse assessed as ataxia at 60 to 600 mg/kg, po by Irwin test. The format is organism-based. On the set-up: dose 60-600 mg/kg, route oral. The following applies: in vivo. An outline of the steps: as §2
Data set [20] has as its system Mus musculus. Description: Toxicity in CF1 mouse assessed as cyanosis at 60 to 600 mg/kg, po by Irwin test. The format is organism-based. On the set-up: dose 60-600 mg/kg, route oral. The following applies: in vivo. An outline of the steps: as §2

For the molecule `Cn1c(C(C)(C)O)cnc1[N+](=O)[O-]`, the MIC in the data set on Staphylococcus aureus was 100 µg/mL (≈ 540 µM); against Streptococcus pyogenes, over 300 µg/mL; in the data set on Clostridium perfringens, 25 µg/mL (≈ 135 µM); in data set [1], 40 µg/mL (≈ 216 µM); in the data set on Trichomonas vaginalis [2] it was 25 µg/mL (≈ 135 µM). Further, the ED50 in the data set on Trichomonas vaginalis [3] turned out to be 1.65 mg/kg. In the data set with Trichomonas vaginalis [4], the “Ratio ED50” value is given as 0.28. Besides, in data set [5], the selectivity ratio was determined as 423.

Turning to `O=[N+]([O-])c1cncn1CCN1CCOCC1` [NIMORAZOLE], the MIC in the data set on Staphylococcus aureus is over 300 µg/mL; against Streptococcus pyogenes it was over 300 µg/mL; against Clostridium perfringens it was 0.6 µg/mL (≈ 2.65 µM); in data set [1] it was over 300 µg/mL; with Trichomonas vaginalis [2], 12.5 µg/mL (≈ 55.3 µM). This molecule also came in with an ED50 in the data set on Trichomonas vaginalis [3] of 37.9 mg/kg. Further, in the data set on Trichomonas vaginalis [4], the “Ratio ED50” value is given as 4.66. Further, in data set [6], the LD50 was determined as 1530 mg/kg. For the same molecule, the selectivity ratio in data set [5] came out at 40.

On to `Cn1c(C(C)(C)OC(=O)NN)cnc1[N+](=O)[O-]`, for which the MIC was over 100 µg/mL against Staphylococcus aureus; 100 µg/mL (≈ 411 µM) against Streptococcus pyogenes; 3.1 µg/mL (≈ 12.7 µM) with Clostridium perfringens; 25 µg/mL (≈ 103 µM) in data set [1]; 100 µg/mL (≈ 411 µM) against Trichomonas vaginalis [2]. For the same molecule, the ED50 in the data set on Trichomonas vaginalis [3] was found to be 4.67 mg/kg. Further, the “Ratio ED50” value with Trichomonas vaginalis [4] turned out to be 0.33. Moreover, in [6], the LD50 was found to be 660 mg/kg. Besides, the selectivity ratio in data set [5] turned out to be 141.

As to `Cn1c(C(C)(C)OC(=O)c2ccccc2)cnc1[N+](=O)[O-]`, the MIC is 100 µg/mL (≈ 346 µM) with Staphylococcus aureus; 100 µg/mL (≈ 346 µM) with Streptococcus pyogenes; 3.1 µg/mL (≈ 10.7 µM) against Clostridium perfringens; 50 µg/mL (≈ 173 µM) in [1]; over 100 µg/mL with Trichomonas vaginalis [2]. In the data set with Trichomonas vaginalis [3], this molecule came in with an ED50 of 16.2 mg/kg. Moreover, the “Ratio ED50” value in the data set with Trichomonas vaginalis [4] amounted to 1.62.

On to `CS(=O)(=O)[O-].Cn1c(C(C)(C)[n+]2ccccc2)cnc1[N+](=O)[O-]`, for which the MIC (against Staphylococcus aureus; in the data set on Streptococcus pyogenes; against Clostridium perfringens; in data set [1]; with Trichomonas vaginalis [2]) was over 100 µg/mL throughout. The molecule also came in with an ED50 with Trichomonas vaginalis [3] of over 40 mg/kg. In the data set with Trichomonas vaginalis [4], the “Ratio ED50” value is given as over 4. Further, the solubility result in [7] is recorded as “soluble”.

As for `Cn1c(C(C)(C)OC(=O)Oc2ccccc2)cnc1[N+](=O)[O-]`, the MIC in the data set with Staphylococcus aureus was 100 µg/mL (≈ 328 µM); against Streptococcus pyogenes it was 100 µg/mL (≈ 328 µM); against Clostridium perfringens it was 10 µg/mL (≈ 32.8 µM); in data set [1] it was over 100 µg/mL; against Trichomonas vaginalis [2], 2 µg/mL (≈ 6.55 µM). In addition, the “Ratio ED50” value with Trichomonas vaginalis [4] was 0.28. Besides, the selectivity ratio in data set [5] stood at 1970. Further, in the data set on Rattus norvegicus [8], the inhibition entry was “inactive”. Moreover, the result in the data set on Rattus norvegicus [9] was inactive. Besides, the Activity entry in the data set with Mus musculus [10], in the data set on Mus musculus [11], with Mus musculus [12], in the data set with Mus musculus [13], in the data set on Mus musculus [14] and in the data set with Mus musculus [15] was “Toxic” each time. The Activity in the data set with Mus musculus [16] was 15.5%; in the data set on Mus musculus [17], 18.1%; in the data set with Mus musculus [19], “Toxic”; with Mus musculus [20] it was “Toxic”. In the data set with Mus musculus [18], the inhibition result was “Active”.
